In ChEMBL document CHEMBL4340559, “Design and synthesis of functionalized coumarins as potential anti-austerity agents that eliminates cancer cells' tolerance to nutrition starvation” (Bioorg Med Chem Lett, 2019):
The source made the active and inactive calls. The calls are words filed in the database; no cut-off is given here.

Experiments:
PANC-1 [1] = test: Antiausteritic activity against human PANC1 cells in nutrient-deprived medium measured after 24 hrs by WST8 assay; type: functional
PANC-1 [2] = test: Cytotoxic activity against human PANC1 cells in nutrient-rich medium measured after 24 hrs by WST8 assay; type: cell-based; conditions: panc-1, 24 h
PANC-1 [3] = test: Antiausteritic activity against human PANC1 cells in nutrient deprived medium assessed as cell shrinkage at 5 uM measured at 7 hrs by automated time-lapse microscopic method; type: functional, cell-based
Procedure, shortened: (§1)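 PANC-1 cells in NDM were held in a stage-top incubator with 5 μM compound, with untreated NDM control run alongside. Images were captured every 10 min for 24 h. Mobility, shrinkage and death were followed over time.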

PANC-1 [4] = test: Antiausteritic activity against human PANC1 cells in nutrient deprived medium assessed as appearance of rounded cells at 1.25 uM after 24 hrs by ethidium bromide/acridine orange staining based phase contrast microscopic method; type: functional, cell-based
Procedure, shortened: (§2)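 PANC-1 cells exposed 24 h in nutrient-deprived medium (NDM) alongside untreated control, then stained with ethidium bromide/acridine orange. AO enters all cells and fluoresces green. EB enters only dead or dying cells and fluoresces red. Cells were scored by fluorescence colour and morphology.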

PANC-1 [5] = test: Antiausteritic activity against human PANC1 cells in nutrient deprived medium assessed as inhibition of cell mobility at 5 uM measured within 4 hrs by automated time-lapse microscopic method; type: functional, cell-based; procedure, shortened: as §1
PANC-1 [6] = test: Antiausteritic activity against human PANC1 cells in nutrient deprived medium assessed as cell death at 5 uM measured at 13 to 20 hrs by automated time-lapse microscopic method; type: functional, cell-based; procedure, shortened: as §1
PANC-1 [7] = test: Inhibition of colony formation in human PANC1 cells at 12.5 to 50 uM in the nutrient rich DMEM media treated for 24 hrs followed by compound washout and subsequent incubation for 10 days by crystal violet staining based assay; type: functional, cell-based
Procedure, shortened: (§3)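 PANC-1 cells were exposed 24 h to 12.5, 25 or 50 μM in nutrient-rich DMEM. Medium was then replaced with fresh DMEM and cells grown 10 d to form colonies. Read-out was the average area occupied by colonies relative to untreated control wells. Three replications; significance set at p < 0.05 versus control.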

PANC-1 [8] = test: Antiausteritic activity against human PANC1 cells in nutrient deprived medium assessed as leakage of cellular contents into culture media at 1.25 uM after 24 hrs by ethidium bromide/acridine orange staining based phase contrast microscopic method; type: functional, cell-based; procedure, shortened: as §2
PANC-1 [9] = test: Inhibition of colony formation in human PANC1 cells at 12.5 uM in the nutrient rich DMEM media treated for 24 hrs followed by compound washout and subsequent incubation for 10 days by crystal violet staining based assay relative to untreated control; type: functional; procedure, shortened: as §3
PANC-1 [10] = test: Inhibition of colony formation in human PANC1 cells at 25 uM in the nutrient rich DMEM media treated for 24 hrs followed by compound washout and subsequent incubation for 10 days by crystal violet staining based assay relative to untreated control; type: functional; procedure, shortened: as §3
PANC-1 [11] = test: Antiausteritic activity against human PANC1 cells in nutrient deprived medium assessed as plasma blebbing at 1.25 uM after 24 hrs by ethidium bromide/acridine orange staining based phase contrast microscopic method; type: functional, cell-based; procedure, shortened: as §2
PANC-1 [12] = test: Inhibition of colony formation in human PANC1 cells at 50 uM in the nutrient rich DMEM media treated for 24 hrs followed by compound washout and subsequent incubation for 10 days by crystal violet staining based assay relative to untreated control; type: functional; procedure, shortened: as §3
PANC-1 [13] = test: Antiausteritic activity against human PANC1 cells in nutrient deprived medium assessed as rupture of cell membrane at 1.25 uM after 24 hrs by ethidium bromide/acridine orange staining based phase contrast microscopic method; type: functional; procedure, shortened: as §2

| SMILES | PC50 (PANC-1 [1]) [µM] | Activity (PANC-1 [2]) | other results |
| --- | --- | --- | --- |
| O=C(NCCCc1ccc(Cl)cc1Cl)c1cc2ccc(O)cc2oc1=O | 3.45 | Non-Toxic | – |
| O=C(NCCCc1ccccc1)c1cc2c(O)cccc2oc1=O | >100 | Non-Toxic | – |
| O=C(NCCCc1ccccc1)c1cc2cccc(O)c2oc1=O | 3.28 | Non-Toxic | – |
| O=C(NCCCc1ccccc1)c1cc2ccc(O)cc2oc1=O | 0.44 | Non-Toxic | Activity (PANC-1 [3]): Active; Activity (PANC-1 [4]): Active; Activity (PANC-1 [5]): Active; Activity (PANC-1 [6]): Active; inhibition (PANC-1 [7]): Dose-dependent effect; Activity (PANC-1 [8]): Active; inhibition at 12.5 µM (PANC-1 [9]): 8%; inhibition at 25 µM (PANC-1 [10]): 11%; Activity (PANC-1 [11]): Active; inhibition at 50 µM (PANC-1 [12]): 19%; Activity (PANC-1 [13]): Active |
| O=C(NCCCCc1ccccc1)c1cc2ccc(O)cc2oc1=O | 4.7 | Non-Toxic | – |
| O=C(NCCCc1cccc(Cl)c1)c1cc2ccc(O)cc2oc1=O | 3.92 | Non-Toxic | – |
| O=C(NCc1ccccc1)c1cc2ccc(O)cc2oc1=O | >100 | Non-Toxic | – |
| O=C(NCCCc1ccccc1)c1cc2ccccc2oc1=O | >100 | Non-Toxic | – |
| O=C(NCCCc1ccccc1Cl)c1cc2ccc(O)cc2oc1=O | 12.6 | Non-Toxic | – |
| O=C(NCCCc1ccccc1)c1cc2cc(O)ccc2oc1=O | >100 | Non-Toxic | – |
| O=C(NCCCc1ccc(Cl)cc1)c1cc2ccc(O)cc2oc1=O | 0.51 | Non-Toxic | – |
| O=C(NCCc1ccccc1)c1cc2ccc(O)cc2oc1=O | >100 | Non-Toxic | – |
| O=C(NCCCC1CCCCC1)c1cc2ccc(O)cc2oc1=O | 2.19 | Non-Toxic | – |
| O=C(NCCCc1cccc(Cl)c1Cl)c1cc2ccc(O)cc2oc1=O | 7.48 | Non-Toxic | – |
